Legend:
L6 [1] = assay: Selectivity IC50 index against Plasmodium falciparum K1 compared to L6 cells; format: functional
Plasmodium falciparum [2] = assay: In vitro antimalarial activity against Thai strain of Plasmodium falciparum; format: functional, organism-based
How it was run: (§1)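 P. falciparum kept on human erythrocytes; CQ-sensitive Thai and CQ-resistant FcB1 and K1 strains. Drugs diluted serially in culture medium, added to asynchronous cultures (1% parasitemia, 1% hematocrit) for 24 h at 37 °C, then 0.5 μCi [³H]hypoxanthine per well for 24 h more. Uptake compared with drug-free controls; IC50 from concentration–response curve, mean ± SD of independent experiments. DMSO ≤0.1%.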

L6 [3] = assay: In vitro cytotoxicity against mammalian L6 cells was determined; format: functional, cell-based; settings: Rattus norvegicus
How it was run: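 L6 cells, 10⁴ per well, exposed to a range of inhibitor concentrations for up to 5 days. Proliferation read by XTT colorimetric assay; inhibition relative to DMSO-treated controls; IC50 reported.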

Plasmodium falciparum [4] = assay: Resistance index as IC50 for Plasmodium falciparum K1 and Thai strains; format: functional
Plasmodium falciparum [5] = assay: Resistance index as ratio of IC50 for Plasmodium falciparum FcB1 and Thai strains; format: functional
Plasmodium falciparum [6] = assay: In vitro antimalarial activity against Plasmodium falciparum K1; format: functional, organism-based; how it was run: as §1
Plasmodium falciparum [7] = assay: In vitro antimalarial activity against Plasmodium falciparum FcB1; format: functional, organism-based; how it was run: as §1
[8] = Lipophilicity at pH 5; format: physicochemical; settings: buffer, read-out: Log D5.0
How it was run: (§2)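 Octanol/buffer shake partition: phosphate buffer pH 7.4 or acetate buffer pH 5.0, phases mutually presaturated; compound at 50–250 μg/mL in buffer. Aqueous phase shaken with octanol 30 min, centrifuged 3000 rpm 10 min. Aqueous peak areas before and after partitioning by reversed-phase C8 HPLC (acetonitrile–acetate pH 4, 80:20; 60 °C; UV 254 nm).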

[9] = Lipophilicity at pH 7.4; format: physicochemical; settings: buffer, read-out: Log D7.4; how it was run: as §2
[10] = Food vacuolar accumulation ratio was determined; format: functional
How it was run: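 Calculated, not measured: VAR from the compound's pKa values, assuming vacuolar pH 5.0 and external pH 7.4.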

| SMILES | Ratio (L6 [1]) | IC50 (Plasmodium falciparum [2]) | IC50 (L6 [3]) | Ratio (Plasmodium falciparum [4]) | Ratio (Plasmodium falciparum [5]) | IC50 (Plasmodium falciparum [6]) | IC50 (Plasmodium falciparum [7]) | logD [8] | logD [9] | Ratio [10] |
| --- | --- | --- | --- | --- | --- | --- | --- | --- | --- | --- |
| CCN(CC)CCCC(C)Nc1nc2ccccc2n2cccc12 (stereo not given) | >4.6 | 2.95 µM | > 20 µM | 1.5 | 1.7 | 4.34 µM | 4.97 µM |  |  |  |
| Clc1ccc2nc(NCCCNCCCNc3nc4ccc(Cl)cc4n4cccc34)c3cccn3c2c1 | 6.1 | 0.47 µM | 4.81 µM | 1.7 | 2.4 | 0.79 µM | 1.14 µM | 3.16 | 5.06 | 1600 |
| CCN(CC)CCCC(C)Nc1nc2cc(OC)ccc2n2cccc12 (stereo not given) | >11.2 | 0.83 µM | > 20 µM | 2.1 | 3 | 1.78 µM | 2.47 µM |  |  |  |
| Clc1ccc2nc(NCCCN3CCN(CCCNc4nc5ccc(Cl)cc5n5cccc45)CC3)c3cccn3c2c1 | 8.2 | 0.28 µM | 4.01 µM | 1.7 | 2.3 | 0.48 µM | 0.64 µM | 3.43 | 4.92 | 2100 |
| COc1ccc2c(c1)nc(NCCCN1CCN(CCCNc3nc4cc(OC)ccc4n4cccc34)CC1)c1cccn12 | 17.4 | 0.03 µM | 1.32 µM | 2.7 | 4.3 | 0.08 µM | 0.13 µM | 2.15 | 3.72 | 187000 |
| c1cnc2c(c1)nc(NCCCN1CCN(CCCNc3nc4cccnc4n4cccc34)CC1)c1cccn12 |  |  |  |  |  |  | 1.09 µM | 2.22 | 5.05 | 100 |
| CN(CCCNc1nc2ccccc2n2cccc12)CCCNc1nc2ccccc2n2cccc12 | 22.1 | 0.12 µM | 6.2 µM | 2.3 | 4 | 0.28 µM | 0.48 µM | 1.56 | 4.12 | 226000 |
| COc1ccc2nc(NCCCNCCCNc3nc4ccc(OC)cc4n4cccc34)c3cccn3c2c1 | 11 | 0.14 µM | 3.62 µM | 2.4 | 2.1 | 0.33 µM | 0.3 µM | 0.93 | 2.58 | 41700 |
| COc1ccc2c(c1)nc(NCCCNCCCNc1nc3cc(OC)ccc3n3cccc13)c1cccn12 | 26.6 | 0.04 µM | 2.98 µM | 2.7 | 4.7 | 0.11 µM | 0.19 µM | 0.8 | 2.76 | 104000 |
| COc1ccc2c(c1)nc(NCCCN1CCN(CCCNc3nc4cc(OC)ccc4n4c(Cl)ccc34)CC1)c1ccc(Cl)n12 | 9.3 | 0.25 µM | 3.07 µM | 1.32 | 2.9 | 0.33 µM | 0.72 µM | 4.17 | 5.74 | 900 |
| CN(CCCNc1nc2ccc(Cl)cc2n2cccc12)CCCNc1nc2ccc(Cl)cc2n2cccc12 | 7.1 | 0.4 µM | 4.95 µM | 1.8 | 2.5 | 0.7 µM | 1.01 µM | 3.5 | 4.44 | 1800 |
| c1cc2c(NCCCN3CCN(CCCNc4nc5ccsc5n5cccc45)CC3)nc3ccsc3n2c1 |  |  |  |  |  |  | 0.93 µM |  |  |  |
| COc1ccc2c(c1)nc(NCCCN(C)CCCNc1nc3cc(OC)ccc3n3cccc13)c1cccn12 | 106.3 | 0.05 µM | 5.74 µM | 1 | 2.2 | 0.05 µM | 0.11 µM | 0.93 | 3.55 | 105000 |
| COc1ccc2nc(NCCCN3CCN(CCCNc4nc5ccc(OC)cc5n5cccc45)CC3)c3cccn3c2c1 | 52.7 | 0.04 µM | 4.06 µM | 2 | 3.2 | 0.08 µM | 0.13 µM | 1.88 | 4.67 | 72500 |
| COc1ccc2nc(NCCCN(C)CCCNc3nc4ccc(OC)cc4n4cccc34)c3cccn3c2c1 | 19.2 | 0.12 µM | 3.79 µM | 1.7 | 2.7 | 0.2 µM | 0.32 µM | 0.41 | 3.41 | 42100 |
| c1ccc2c(c1)nc(NCCCN1CCN(CCCNc3nc4ccccc4n4cccc34)CC1)c1cccn12 | 13.6 | 0.08 µM | 5.04 µM | 4.6 | 3.6 | 0.37 µM | 0.29 µM | 1.31 | 2.52 | 409000 |
| CCN(CC)CCCC(C)Nc1nc2ccc(Cl)cc2n2cccc12 (stereo not given) | 5.6 | 1.94 µM | 17.3 µM | 1.6 | 2.5 | 3.06 µM | 4.79 µM |  |  |  |
| COc1ccc2nc(NCCCN3CCN(CCCNc4nc5ccc(OC)nc5n5cccc45)CC3)c3cccn3c2n1 |  |  |  |  |  |  | 0.6 µM | 3.97 | 4.73 | 33000 |
